# Assay results as given in ChEMBL document CHEMBL3526050, “Elucidation of the metabolic pathways and the resulting multiple metabolites of almorexant, a dual orexin receptor antagonist, in humans” (Drug Metab Dispos, 2013).
# Several values for one entry are separate records, joined by “and”; a condition that tells them apart may be missing. Equal values may be shown once.
# Experiments:
# Conditions in all cases: in vivo
# [1] = Tmax in healthy human at 200 mg, po dosed as single dose; assay type: ADME, organism-based
# How it was run: (§1)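 Plasma parent and metabolites M3, M5, M6, M8 after one 200 mg oral 14C dose in 6 fasted male subjects, sampled 0.17–240 h. Validated LC-MS/MS with penta-deuterated internal standards and positive ESI. Low range 0.4/1.0–100 ng/mL using supported liquid extraction, high range 50–1000 ng/mL using protein precipitation. Noncompartmental analysis, geometric means (95% CI), Tmax median (range).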
# Homo sapiens [2] = experiment: Drug level in healthy human treated with [14C]almorexant at 200 mg, po dosed as single dose relative to almorexant; assay type: ADME, organism-based
# How it was run: (§2)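 Plasma from 6 subjects given one 200 mg oral 14C dose, pooled over at least 2 time points and acetonitrile-precipitated. Radio-LC-MS/MS used a C18 column with ammonium formate pH 4.0/acetonitrile gradient and 0.15-min fractions scintillation-counted. Peak radioactivity converted to ng-equivalents/mL to give AUC0-t. Co-eluting metabolites grouped and expressed relative to parent AUC and to total radioactivity.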
# Homo sapiens [3] = experiment: Tlast in healthy human treated with [14C]almorexant at 200 mg, po dosed as single dose; assay type: ADME, organism-based; how it was run: as §2
# Plasma = experiment: Drug level in plasma of healthy human treated with [14C]almorexant at 200 mg, po dosed as single dose; assay type: ADME, organism-based; how it was run: as §2
# Homo sapiens [4] = experiment: Drug level in healthy human treated with [14C]almorexant at 200 mg, po dosed as single dose relative to total radioactivity; assay type: ADME, organism-based; how it was run: as §2
# Homo sapiens [5] = experiment: AUC (0 to t) in healthy human treated with [14C]almorexant at 200 mg, po dosed as single dose; assay type: ADME, organism-based, Plasma; how it was run: as §2
# Homo sapiens [6] = experiment: Half life in healthy human treated with [14C]almorexant at 200 mg, po dosed as single dose; assay type: ADME, organism-based; how it was run: as §1
# [7] = Drug level in feces of healthy human treated with [14C]almorexant at 200 mg, po dosed as single dose; assay type: ADME, organism-based
# How it was run: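 Feces pooled by weight across 6 subjects (0–48 to 192–332 h) and extracted three times with acetonitrile, then dried and reconstituted. Analyzed by radio-LC-MS/MS with a methanol/acetonitrile gradient and scintillation-counted fractions. Procedural recovery was 73.0%. Reported as percent of administered radioactive dose.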
# Homo sapiens [8] = experiment: Tmax in healthy human treated with [14C]almorexant at 200 mg, po dosed as single dose; assay type: ADME, organism-based; how it was run: as §1
# Homo sapiens [9] = experiment: AUC (0 to infinity) in healthy human treated with [14C]almorexant at 200 mg, po dosed as single dose; assay type: ADME, organism-based, Plasma; design: dose 200 mg, route oral, time infinity
# Homo sapiens [10] = experiment: Cmax in healthy human treated with [14C]almorexant at 200 mg, po dosed as single dose; assay type: ADME, organism-based; design: dose 200 mg, route oral
smiles,measurement,setting,value
COc1cc2c(cc1OC)[C@H](CC(O)c1ccc(C(F)(F)F)cc1)N([C@@H](C(N)=O)c1ccccc1)CC2 (stereo partly specified),Tmax,[1],1.6 h
same,Drug uptake,Homo sapiens [2],28.1%
same,Tlast,Homo sapiens [3],1.6 h
same,Drug metabolism,Plasma,metabolite_detected
same,Drug uptake,Homo sapiens [4],0.03%
same,AUCt,Homo sapiens [5],17.2 ng.Eq.hr/ml
CNC(=O)[C@@H](c1ccccc1)[n+]1ccc2cc(OC)c(OC)cc2c1CCc1ccc(C(F)(F)F)cc1,t1/2,Homo sapiens [6],26.3 h
same,Drug metabolism,[7],metabolite_detected
same,Tmax,Homo sapiens [8],0.9 h
same,AUC,Homo sapiens [9],282 ng·h/mL
same,Drug metabolism,Plasma,metabolite_detected
same,Cmax,Homo sapiens [10],80.4 ng/mL
COc1cc2cc[n+]([C@@H](C(N)=O)c3ccccc3)c(CCc3ccc(C(F)(F)F)cc3)c2cc1OC,Drug metabolism,[7],metabolite_detected
same,Drug metabolism,Plasma,metabolite_detected
COc1cc2c(cc1OC)[C@H](CCc1ccc(C(F)(F)F)cc1)NCC2,Drug uptake,Homo sapiens [2],541%
same,t1/2,Homo sapiens [6],10.4 h
same,Tmax,Homo sapiens [8],1.5 h
same,Tlast,Homo sapiens [3],11 h
same,AUC,Homo sapiens [9],1039 ng·h/mL
same,Drug metabolism,Plasma,metabolite_detected
same,Drug uptake,Homo sapiens [4],0.61%
same,Cmax,Homo sapiens [10],99.4 ng/ml and 49 ng.Eq/ml
same,AUCt,Homo sapiens [5],331 ng.Eq.hr/ml
COc1cc2c(cc1O)[C@H](CCc1ccc(C(F)(F)F)cc1)NCC2,Drug metabolism,Plasma,metabolite_detected
COc1cc2ccnc(CCc3ccc(C(F)(F)F)cc3)c2cc1OC,Drug metabolism,Plasma,metabolite_detected
COc1cc2c(cc1OC)[C@H](CC(O)c1ccc(C(F)(F)F)cc1)NCC2 (stereo partly specified),Drug metabolism,Plasma,metabolite_detected
